# Reference: PMC8554411 (Pharmacology Research & Perspectives, 2021)
# Several values for one entry are separate records, joined by “and”; a condition that tells them apart may be missing. Equal values may be shown once.
# How the values were obtained:
# human mu opioid receptor [1] = biological target: T1, human mu opioid receptor (Homo sapiens, UniProt P35372); test: cell-based; details: HEK293, read-out: DAMGO Emax, inhibition of forskolin stimulated cAMP levels
# human mu opioid receptor [2] = biological target: T1, human mu opioid receptor; assay type: cell-based
# mu opioid receptor [3] = biological target: mu opioid receptor (Rattus norvegicus, UniProt P33535); assay type: in vivo
# [4] = biological target: human delta opioid receptors (Homo sapiens, UniProt P41143); assay type: cell-based; details: MCAM 20 nM
# Method in brief: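 HEK293 cells stably co-expressing the GloSensor 22F cAMP sensor and human delta receptor were kept under hygromycin B/G418 selection and plated at 40 000/well. They were loaded 2 h in the dark at 30°C with 450 μg/ml D-luciferin. Antagonist was added 15 min before agonist or during loading; for washout, medium was replaced twice. Luminescence was read at 30°C, 1 Hz: 5 min baseline, 5 min agonist, then 30 min forskolin (10 μM). Results were expressed as % forskolin stimulation; ≥4 experiments, triplicate.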
# [5] = biological target: human kappa opioid receptors (Homo sapiens, UniProt P41145); assay type: cell-based
# mu opioid receptor [6] = details: mice treated with MCAM; cited from earlier work
# kappa opioid receptor = kappa opioid receptor (Rattus norvegicus, UniProt P34975); details: in vivo
# delta opioid receptor = delta opioid receptor (Rattus norvegicus, UniProt P33533); assay type: in vivo
# human mu opioid receptor [7] = biological target: T1, human mu opioid receptor; assay type: cell-based; remark: listed apart in the source
# human kappa opioid receptors, sequence (P41145 whole entry): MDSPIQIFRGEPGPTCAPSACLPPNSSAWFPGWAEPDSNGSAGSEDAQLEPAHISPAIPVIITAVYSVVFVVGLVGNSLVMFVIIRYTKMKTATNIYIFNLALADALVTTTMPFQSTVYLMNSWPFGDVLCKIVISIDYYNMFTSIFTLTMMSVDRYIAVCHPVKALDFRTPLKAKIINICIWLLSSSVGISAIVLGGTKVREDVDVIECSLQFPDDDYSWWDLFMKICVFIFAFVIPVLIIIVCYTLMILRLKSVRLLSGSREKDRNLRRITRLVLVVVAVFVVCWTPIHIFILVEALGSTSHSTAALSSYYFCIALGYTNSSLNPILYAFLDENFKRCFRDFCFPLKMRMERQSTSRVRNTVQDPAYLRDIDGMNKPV
# human delta opioid receptors, sequence (P41143 whole entry): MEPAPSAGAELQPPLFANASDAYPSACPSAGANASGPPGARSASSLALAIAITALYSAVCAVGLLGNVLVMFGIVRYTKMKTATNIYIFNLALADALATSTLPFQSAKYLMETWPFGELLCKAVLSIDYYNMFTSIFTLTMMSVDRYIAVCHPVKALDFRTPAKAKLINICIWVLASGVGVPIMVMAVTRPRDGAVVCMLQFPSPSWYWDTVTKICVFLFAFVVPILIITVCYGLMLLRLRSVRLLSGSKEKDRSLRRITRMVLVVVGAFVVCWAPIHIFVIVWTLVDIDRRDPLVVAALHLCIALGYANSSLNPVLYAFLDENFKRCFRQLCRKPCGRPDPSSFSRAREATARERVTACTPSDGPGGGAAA
# T1 sequence (P35372 whole entry): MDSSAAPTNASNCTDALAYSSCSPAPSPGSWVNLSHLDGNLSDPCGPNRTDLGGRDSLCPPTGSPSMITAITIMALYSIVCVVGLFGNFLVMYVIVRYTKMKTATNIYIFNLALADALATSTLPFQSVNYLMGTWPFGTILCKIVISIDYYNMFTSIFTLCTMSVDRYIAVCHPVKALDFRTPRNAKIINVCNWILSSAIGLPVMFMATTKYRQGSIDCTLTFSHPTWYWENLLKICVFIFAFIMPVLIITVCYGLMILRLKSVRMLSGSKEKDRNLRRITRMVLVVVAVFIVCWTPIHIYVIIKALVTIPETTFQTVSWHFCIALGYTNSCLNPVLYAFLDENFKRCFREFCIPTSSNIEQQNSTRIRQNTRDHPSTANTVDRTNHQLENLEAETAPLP
# mu opioid receptor (Rattus norvegicus, UniProt P33535), sequence (P33535 whole entry): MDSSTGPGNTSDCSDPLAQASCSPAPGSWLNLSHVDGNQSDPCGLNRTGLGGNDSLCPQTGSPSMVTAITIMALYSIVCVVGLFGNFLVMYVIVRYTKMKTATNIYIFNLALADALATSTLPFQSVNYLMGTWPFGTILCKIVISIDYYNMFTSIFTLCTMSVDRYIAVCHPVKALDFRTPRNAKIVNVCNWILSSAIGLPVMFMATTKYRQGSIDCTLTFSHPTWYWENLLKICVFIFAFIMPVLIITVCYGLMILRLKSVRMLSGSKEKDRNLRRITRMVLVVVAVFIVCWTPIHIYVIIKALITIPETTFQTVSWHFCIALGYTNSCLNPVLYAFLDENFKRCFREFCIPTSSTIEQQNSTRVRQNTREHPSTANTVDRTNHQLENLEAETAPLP
# delta opioid receptor, sequence (P33533 whole entry): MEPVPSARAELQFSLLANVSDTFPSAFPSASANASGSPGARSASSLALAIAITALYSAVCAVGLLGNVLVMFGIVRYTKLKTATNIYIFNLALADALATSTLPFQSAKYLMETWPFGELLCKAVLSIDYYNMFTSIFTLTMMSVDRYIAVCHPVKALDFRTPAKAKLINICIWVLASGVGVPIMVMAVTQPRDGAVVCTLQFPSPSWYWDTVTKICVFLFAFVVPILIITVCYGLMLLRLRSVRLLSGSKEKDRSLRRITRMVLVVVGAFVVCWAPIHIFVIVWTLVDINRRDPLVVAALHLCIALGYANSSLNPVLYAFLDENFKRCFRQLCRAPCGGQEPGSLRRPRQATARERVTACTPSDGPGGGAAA
# kappa opioid receptor, sequence (P34975 whole entry): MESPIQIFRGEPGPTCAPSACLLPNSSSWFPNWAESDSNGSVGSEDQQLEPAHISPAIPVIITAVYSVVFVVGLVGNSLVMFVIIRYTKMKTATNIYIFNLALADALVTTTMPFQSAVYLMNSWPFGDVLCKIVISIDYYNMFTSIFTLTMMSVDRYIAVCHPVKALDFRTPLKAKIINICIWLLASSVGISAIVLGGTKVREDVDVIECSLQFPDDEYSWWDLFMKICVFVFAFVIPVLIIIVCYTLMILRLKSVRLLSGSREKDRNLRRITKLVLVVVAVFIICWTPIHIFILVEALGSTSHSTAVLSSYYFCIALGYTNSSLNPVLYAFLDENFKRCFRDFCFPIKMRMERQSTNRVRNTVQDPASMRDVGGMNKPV
smiles,measurement,setting,value
"C[C@@H](NC(=O)[C@@H](N)Cc1ccc(O)cc1)C(=O)NCC(=O)N(C)[C@@H](Cc1ccccc1)C(=O)NCCO [DAMGO, [D‐Ala^2,N‐MePhe^4,Gly‐ol^5]‐enkephalin]",Emax,human mu opioid receptor [1],85%
same,Emax (maximal inhibition of forskolin-stimulated cAMP levels) by DAMGO,human mu opioid receptor [2],43% ± 2% and 46% ± 3% and 48% ± 5%
same,response to DAMGO (inhibition of forskolin-stimulated cAMP levels),human mu opioid receptor [2],essentially abolished
same,effect of agonist on PGE2-stimulated thermal allodynia,"mu opioid receptor [3]; DAMGO 20 μg i.pl., vehicle pretreatment, rat hindpaw",reduced
"Cc1ccc(/C=C/C(=O)N[C@@]23CCC(=O)[C@@H]4Oc5c(O)ccc6c5[C@@]42CCN(CC2CC2)[C@@H]3C6)cc1 [MCAM, 14β‐(4′‐methylcinnamoylamido)‐7,8‐dihydro‐N‐cyclopropylmethyl‐normorphinone]",change in the maximal response to DPDPE,[4]; 15 min or 2 h pretreatment,no change
same,rightward shift of the curve for DPDPE by the antagonist,[4]; 15 min or 2 h pretreatment,~ 10 fold
same,effect of washout on antagonism at delta receptors,"[4]; 2 h, then wash",fully reversed
same,change in the maximal response to U50488,[5],no change
same,rightward shift of the curve for U50488 by the antagonist,[5],~ 10 fold
same,effect of washout on antagonism at kappa receptors,"[5]; MCAM 50 nM, 2 h, then wash",fully reversed
same,3H-DAMGO binding in brain tissue,mu opioid receptor [6],reduced
same,effect of antagonist on U50488-mediated antinociceptive response,kappa opioid receptor,did not block
same,effect of antagonist on the antinociceptive response to U50488,kappa opioid receptor,antagonized
same,effect of antagonist alone on forskolin-stimulated cAMP levels,human mu opioid receptor [2],did not alter
same,effect of washout on antagonism of DAMGO,human mu opioid receptor [2],did not alter
same,effect of washout on the reduction of the DAMGO maximal response,human mu opioid receptor [2],insensitive to washout
same,rightward shift of the morphine concentration response curve by the antagonist,human mu opioid receptor [2],10 fold
same,effect of antagonist on the antinociceptive response to DAMGO,"mu opioid receptor [3]; MCAM 0.25 μg/50 μl i.pl., 15 min pretreatment",antagonized
same,effect of antagonist on the antinociceptive response to DPDPE,"delta opioid receptor; MCAM 0.5 μg/50 μl i.pl., 15 min pretreatment",antagonized
same,effect of antagonist on DPDPE-mediated antinociceptive response,delta opioid receptor; tested 24 h after MCAM administration i.pl.,did not block
"COC(=O)/C=C/C(=O)N[C@@H]1CC[C@@]2(O)[C@H]3Cc4ccc(O)c5c4[C@@]2(CCN3CC2CC2)[C@H]1O5 [β‐FNA, β‐funaltrexamine]",rightward shift of the DAMGO curve by the antagonist,human mu opioid receptor [7],about 100 fold
same,effect of antagonist alone on forskolin-stimulated cAMP levels,human mu opioid receptor [2],had no effect
same,effect of washout on antagonism of DAMGO,human mu opioid receptor [2],not sensitive to washout
